Test results as given in ChEMBL document CHEMBL1122774, “Tri- and tetrapeptide analogues of kinins as potential renal vasodilators” (J Med Chem, 1984).
Square brackets hold non-standard residues; d marks the D form. Peptide text beside a SMILES is read from it. * marks the point of attachment. ξ: configuration not given here. Butanoyl(4-(4-HOPh)) = O=C(CCCc1ccc(O)cc1)*; Hydrocinnamoyl = O=C(CCc1ccccc1)*; ξαMeF = CC(N)(Cc1ccccc1)C(=O)O; PhAc = O=C(Cc1ccccc1)*; Bz = O=C(c1ccccc1)*

Experiments:
Canis familiaris [1] = assay: In vivo percent change in canine renal vascular resistance (RVR) at 300 ug/Kg/min.; format: functional, Canis lupus familiaris
How it was run: (§1)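 Primary screen in anesthetized dogs (7-17 kg). Drug infused separately at 3, 30 and 300 µg/(kg min), each infusion lasting 5 min, at about 15-min intervals. Read-outs are renal blood flow, mean arterial blood pressure, heart rate, and RVR (MABP / mean RBF), as percent change. Significance thresholds are defined per number of dogs; n = 1-3 dogs.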

Canis familiaris [2] = assay: In vivo percent change in canine mean arterial blood pressure (MABP) at 300 ug/Kg/min.; format: functional, Canis lupus familiaris; how it was run: as §1
Canis familiaris [3] = assay: In vivo percent change in canine heart rate at 30 ug/Kg/min.; format: functional, Canis lupus familiaris; how it was run: as §1
Canis familiaris [4] = assay: In vivo percent change in canine renal blood flow (RBF) at 3 ug/Kg/min.; format: functional, Canis lupus familiaris, Kidney; how it was run: as §1
Canis familiaris [5] = assay: In vivo percent change in canine heart rate at 3 ug/Kg/min.; format: functional, Canis lupus familiaris; how it was run: as §1
Canis familiaris [6] = assay: In vivo percent change in canine heart rate at 300 ug/Kg/min.; format: functional, Canis lupus familiaris; how it was run: as §1
Canis familiaris [7] = assay: In vivo percent change in canine mean arterial blood pressure (MABP) at 3 ug/Kg/min.; format: functional, Canis lupus familiaris; how it was run: as §1
Canis familiaris [8] = assay: In vivo percent change in canine mean arterial blood pressure (MABP) at 30 ug/Kg/min.; format: functional, Canis lupus familiaris; how it was run: as §1
Canis familiaris [9] = assay: In vivo percent change in canine renal blood flow (RBF) at 300 ug/Kg/min.; format: functional, Canis lupus familiaris, Kidney; how it was run: as §1
Canis familiaris [10] = assay: Renal vasodilator activity in anesthetized dogs and percent change in renal vascular resistance (RVR) was determined at 30 ug/Kg/min; format: functional, Canis lupus familiaris; how it was run: as §1
Canis familiaris [11] = assay: In vivo percent change in canine renal vascular resistance (RVR) at 3 ug/Kg/min.; format: functional, Canis lupus familiaris; how it was run: as §1
Canis familiaris [12] = assay: In vivo percent change in renal blood flow at 30 ug/Kg/min.; format: functional, Canis lupus familiaris, Kidney; how it was run: as §1
Canis familiaris [13] = assay: Renal vasodilator activity in anesthetized dogs and percent change in renal blood flow (RBF) was determined at 300 ug/kg min; format: functional, Canis lupus familiaris, Kidney; how it was run: as §1
Canis familiaris [14] = assay: Renal vasodilator activity in anesthetized dogs and percent change in mean arterial blood pressure (MABP) was determined at 3 ug/kg min; format: functional, Canis lupus familiaris; how it was run: as §1
Canis familiaris [15] = assay: Renal vasodilator activity in anesthetized dogs and percent change in heart rate (HR) was determined at 3 ug/kg min; format: functional, Canis lupus familiaris; how it was run: as §1
Canis familiaris [16] = assay: Renal vasodilator activity in anesthetized dogs and percent change in renal blood flow (RBF) was determined at 3 ug/kg min; format: functional, Canis lupus familiaris, Kidney; how it was run: as §1
Canis familiaris [17] = assay: Renal vasodilator activity in anesthetized dogs and percent change in heart rate (HR) was determined at 30 ug/kg min; format: functional, Canis lupus familiaris; how it was run: as §1
Canis familiaris [18] = assay: Renal vasodilator activity in anesthetized dogs and percent change in renal vascular resistance (RVR) was determined at 3 ug/kg min; format: functional, Canis lupus familiaris; how it was run: as §1
Canis familiaris [19] = assay: Renal vasodilator activity in anesthetized dogs and percent change in renal blood flow (RBF) was determined at 30 ug/kg min; format: functional, Canis lupus familiaris, Kidney; how it was run: as §1
Canis familiaris [20] = assay: Renal vasodilator activity in anesthetized dogs and percent change in heart rate (HR) was determined at 300 ug/kg min; format: functional, Canis lupus familiaris; how it was run: as §1
Canis familiaris [21] = assay: Renal vasodilator activity in anesthetized dogs and percent change in renal vascular resistance (RVR) was determined at 30 ug/kg min; format: functional, Canis lupus familiaris; how it was run: as §1
Canis familiaris [22] = assay: Renal vasodilator activity in anesthetized dogs and percent change in renal vascular resistance (RVR) was determined at 300 ug/kg min; format: functional, Canis lupus familiaris; how it was run: as §1
Canis familiaris [23] = assay: Renal vasodilator activity in anesthetized dogs and percent change in mean arterial blood pressure (MABP) was determined at 30 ug/kg min; format: functional, Canis lupus familiaris; how it was run: as §1
Canis familiaris [24] = assay: Renal vasodilator activity in anesthetized dogs and percent change in mean arterial blood pressure (MABP) was determined at 300 ug/kg min; format: functional, Canis lupus familiaris; how it was run: as §1
Canis familiaris [25] = assay: In vivo percent change in canine renal vascular resistance (RVR) at 30 ug/Kg/min.; format: functional, Canis lupus familiaris; how it was run: as §1

Structure (SMILES)	Change (Canis familiaris [1])	Change (Canis familiaris [2])	Change (Canis familiaris [3])	Change (Canis familiaris [4])	Change (Canis familiaris [5])	Change (Canis familiaris [6])	Change (Canis familiaris [7])	Change (Canis familiaris [8])	Change (Canis familiaris [13])	Change (Canis familiaris [14])	Change (Canis familiaris [15])	Change (Canis familiaris [16])	Change (Canis familiaris [17])	Change (Canis familiaris [18])	Change (Canis familiaris [19])	Change (Canis familiaris [20])	Change (Canis familiaris [21])	Change (Canis familiaris [22])	Change (Canis familiaris [23])	Change (Canis familiaris [24])	further results
CC(Cc1ccccc1)(NC(=O)[C@@H]1CCCN1C(=O)CCCc1ccc(O)cc1)C(=O)NCCCCCC(=O)O (stereo partly specified)	-4%	1%	-2%	1%	-4%	-6%	0%	2%													Change (Canis familiaris [9]): 5%; Change (Canis familiaris [10]): 5%; Change (Canis familiaris [11]): -1%; Change (Canis familiaris [12]): -4%
CC(Cc1ccc(O)cc1)(NC(=O)[C@@H]1CCCN1C(=O)CCCc1ccc(O)cc1)C(=O)NCCCN.Cl (stereo partly specified)	8.5%	0%	4%	8.5%	1.5%	3.5%	-2%	1%													Change (Canis familiaris [9]): 10%; Change (Canis familiaris [10]): -3%; Change (Canis familiaris [11]): -9.5%; Change (Canis familiaris [12]): 3.5%
CC(Cc1ccccc1)(NC(=O)[C@@H]1CCCN1C(=O)CCCCc1ccccc1)C(=O)N[C@@H](CCCN=C(N)N)C(=O)O (stereo partly specified)									3%	1%	-1%	4%	-1%	-2%	1%	6%	1%	-2%	3%	1%	
CC(CN[C@@H](CCCN=C(N)N)C(=O)O)(Cc1ccccc1)NC(=O)[C@@H]1CCCN1 (stereo partly specified)	-11%	-5%	4%	0%	0%	-7%	1%	1%													Change (Canis familiaris [25]): -6%; Change (Canis familiaris [9]): 7%; Change (Canis familiaris [11]): 1%; Change (Canis familiaris [12]): 8%
CC(Cc1ccccc1)(NC(=O)[C@@H]1CCCN1)C(=O)N1CCC[C@H]1C(=O)O (stereo partly specified) (H-Pro-[ξαMeF]-Pro-OH)									8%	1%	0%	0%	0%	1%	0%	0%	0%	-10%	0%	-3%	
CC(Cc1ccccc1)(NC(=O)[C@@H]1CCCN1C(=O)Cc1ccccc1)C(=O)N[C@@H](CCCN=C(N)N)C(=O)O (stereo partly specified) (PhAc-Pro-[ξαMeF]-Arg-OH)									-2%	0%	9%	4%	-2%	-4%	0%	0%	0%	7%	0%	5%	
CC(Cc1ccccc1)(NC(=O)[C@@H]1CCCN1)C(=O)N[C@@H](CCCN=C(N)N)C(=O)O (stereo partly specified) (H-Pro-[ξαMeF]-Arg-OH)									7.3%	1%	-0.7%	1.3%	0%	0.3%	9.3%	0%	-7.3%	-5.3%	-0.3%	-0.7%	
N=C(N)NCCC[C@H](NC(=O)[C@H](Cc1ccccc1)NC(=O)[C@@H]1CCCN1C(=O)CCCc1ccccc1)C(=O)O									-1.7%	1%	2%	5.3%	1.7%	-5.7%	4%	-1.7%	-3.7%	1%	0.3%	-0.7%	
N=C(N)NCCC[C@H](NC(=O)[C@@H](Cc1ccccc1)NC(=O)[C@@H]1CCCN1C(=O)CCCc1ccccc1)C(=O)O									4%	0%	-3%	3%	0%	-3%	2%	-2%	-1%	-4%	1%	0%	
CC(Cc1ccccc1)(NC(=O)[C@@H]1CCCN1C(=O)CCCc1ccc(O)cc1)C(=O)N[C@@H](CCCN=C(N)N)C(=O)O (stereo partly specified)									11%	-4%	0%	8%	0%	-12%	12%	0%	-9%	-11%	2%	0%	
N=C(N)NCCC[C@H](NC(=O)[C@H](Cc1ccccc1)NC(=O)[C@@H]1CCCN1C(=O)c1ccccc1)C(=O)O (Bz-Pro-Phe-Arg-OH)									-10%	4%	0%	3%	0%	2%	0%	0%	0%	11%	1%	0%	
Cl.NCCCNC(=O)[C@@H]1Cc2ccccc2CN1C(=O)CCCc1ccc(O)cc1									5%	-2%	1%	3%	-2%	-6%	6%	-1%	-6%	-6%	-1%	-2%	
CC(Cc1ccccc1)(NC(=O)[C@@H]1CCCN1C(=O)CCCc1ccccc1)C(=O)N[C@@H](CCCN=C(N)N)C(=O)O (stereo partly specified)									1%	3%	-3.6%	0%	0%	3%	4.6%	-1%	-1.8%	0%	2.8%	1%	
O=C(NCC(=O)N1CCC[C@H]1C(=O)O)[C@@H](Cc1ccccc1)NC(=O)[C@@H]1CCCN1C(=O)CCCc1ccc(O)cc1 ({Butanoyl(4-(4-HOPh))}-P[dF]GP-OH)	-1%	-1%	-2%	2%	1%	-1%	0%	-1%													Change (Canis familiaris [9]): -1%; Change (Canis familiaris [10]): -1%; Change (Canis familiaris [11]): -2%; Change (Canis familiaris [12]): 0%
CC(Cc1ccccc1)(NC(=O)[C@@H]1CCCN1C(=O)CCc1ccccc1)C(=O)N[C@@H](CCCN=C(N)N)C(=O)O (stereo partly specified) (Hydrocinnamoyl-Pro-[ξαMeF]-Arg-OH)									1%	-2%	8%	5%	1%	-7%	2%	-1%	-5%	0%	-3%	1%	
N=C(N)NCCC[C@H](NC(=O)[C@H](Cc1ccccc1)NC(=O)[C@@H]1CCCN1)C(=O)O (H-Pro-Phe-Arg-OH)									-3%	-1%	-6%	4%	3%	-5%	3%	6%	-2%	0%	1%	-4%	
N=C(N)NCCC[C@H](NC(=O)[C@@H]1Cc2ccccc2CN1C(=O)CCCc1ccc(O)cc1)C(=O)O	11%	-2%	0%	7%	1%	0%	-1%	1%													Change (Canis familiaris [9]): -12%; Change (Canis familiaris [10]): -1%; Change (Canis familiaris [11]): -6%; Change (Canis familiaris [12]): 2%
COc1ccc(CC(C)(NC(=O)[C@@H]2CCCN2C(=O)CCCc2ccc(O)cc2)C(=O)NCCCN)cc1OC.Cl (stereo partly specified)	-10%	-1.5%	-1%	13.5%	0.5%	1.5%	1.5%	-2%													Change (Canis familiaris [9]): 10.5%; Change (Canis familiaris [10]): -15.5%; Change (Canis familiaris [11]): -11%; Change (Canis familiaris [12]): 16.5%
